23 compounds from ChEMBL document CHEMBL1150381, “Effects of amide constituents from pepper on adipogenesis in 3T3-L1 cells” (Bioorg Med Chem Lett, 2008) can be followed below.

The test system of data set [1] is 3T3-L1. Nature of the data set: Antidiabetic activity in mouse 3T3L1 cells assessed as enhancement of triglyceride accumulation at 10 uM. Format: functional. In a few lines:
(§1)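 3T3-L1 cells (5.0 × 10^4/well) in DMEM + 10% FCS; after 24 h differentiated 72 h in high-glucose DMEM/10% FCS with 1 µM dexamethasone, 0.5 mM IBMX, 5 µg/mL insulin, then maintenance medium (10% FCS, 5 µg/mL insulin) 4 days. Compound in DMSO (final 0.1%) in both media. Day 8: cells sonicated in water, triglyceride measured by enzymatic kit; means ± SEM, n = 4.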

Data set [2] concerns 3T3-L1. Nature of the data set: Antidiabetic activity in mouse 3T3L1 cells assessed as enhancement of triglyceride accumulation at 30 uM. The class given is functional. In a few lines: as §1
Data set [3] has as its system 3T3-L1. Nature of the data set: Antidiabetic activity in mouse 3T3L1 cells assessed as enhancement of triglyceride accumulation at 1 uM. Format: functional. In a few lines:
as §1

The subject of data set [4] is 3T3-L1. Description: Antidiabetic activity in mouse 3T3L1 cells assessed as enhancement of triglyceride accumulation at 3 uM. The class given is functional. In a few lines: as §1
The subject of data set [5] is 3T3-L1. Description: Cytotoxicity against mouse 3T3L1 cells at 30 uM. The class given is cell-based. The settings on record: 3t3-l1, 30 µM. In a few lines:
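Cells differentiated and treated through day 8 as in triglyceride assay; cytotoxicity at 30 µM judged by cell detachment from culture plate surface.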

For data set [6], the system named is 3T3-L1. Nature of the data set: Induction of adiponectin release to medium in mouse 3T3L1 cells at 10 uM by ELISA. The class given is functional, cell-based. In a few lines: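 3T3-L1 cells (5.0 × 10^4/well) differentiated, then maintenance medium 4 days; compound in DMSO (final 0.1%) present in media; on day 8 adiponectin in culture medium quantified by ELISA.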
For orientation: In an ELISA, binding on a coated surface is turned into a signal by an enzyme label.

Data set [7] deals with 3T3-L1. Nature of the data set: Increase in IRS1 mRNA expression in mouse 3T3L1 cells at 30 uM after 4 days by RT-PCR. Format: functional, cell-based. In a few lines:
(§2)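 3T3-L1 cells (1.0 × 10^6/well) in DMEM + 10% FCS, differentiated with compound; control 0.1% DMSO; mRNA levels of adiponectin, PPARγ2, GLUT4, IRS-1 assessed; means ± SEM, n = 3.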

For data set [8], the system named is 3T3-L1. Nature of the data set: Increase in 2-deoxyglucose uptake in mouse 3T3L1 cells at 3 uM by liquid scintillation counter. Format: functional, cell-based. In a few lines: (§3)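 Cells differentiated as for triglyceride assay with compound in DMSO (final 0.1%) in differentiation and maintenance media. Day 8: serum-free 4 h, KRP buffer wash, 20 min with 100 nM insulin, then 0.1 mM 2-deoxyglucose plus [3H]2-deoxyglucose (1 µCi/mL) 10 min at 37 °C. Lysed in 1 M NaOH, neutralized, scintillation counted; cytochalasin B (20 µM) nonspecific uptake subtracted.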

The test system of data set [9] is 3T3-L1. Description: Increase in adiponectin mRNA expression in mouse 3T3L1 cells at 10 uM after 4 days by RT-PCR. The class given is functional, cell-based. In a few lines:
as §2

Data set [10] has as its system 3T3-L1. Description: Increase in PPARgamma2 mRNA expression in mouse 3T3L1 cells after 4 days by RT-PCR. The class given is functional, cell-based. In a few lines:
as §2

Data set [11] has as its system 3T3-L1. Description: Increase in GLUT4 mRNA expression in mouse 3T3L1 cells after 4 days by RT-PCR. Format: functional, cell-based. In a few lines:
as §2

In data set [12] the test system is 3T3-L1. Description: Increase in 2-deoxyglucose uptake in mouse 3T3L1 cells by liquid scintillation counter. Format: functional, cell-based. In a few lines:
as §3

Each structure is given as a SMILES string. Activity calls are given as the source filed them. No cut-off for these calls is given here.

On to `CCCCC/C=C\CCCCCCCC/C=C/C=C/C(=O)NCC(C)C`, for which the Activity in the data set on 3T3-L1 [1] is reported as 7.2%; in the data set with 3T3-L1 [2], 20.2%; in the data set with 3T3-L1 [3], -3%; in the data set on 3T3-L1 [4], -7.2%.
For `CCCCCCCCCCCCC/C=C/C=C/C(=O)NCC(C)C` the same measures were 19.6%, 20.6%, 14.1% and 3.3%.
For `CCCCCCC/C=C/C=C/C(=O)NCC(C)C` the same measures were 11.1%, 15.3%, 10.1% and 16.3%.
For the compound `O=C(O)/C=C/C=C/CC/C=C/c1ccc2c(c1)OCO2`, the Activity is given as 3.9% in the data set with 3T3-L1 [1], -7.3% in the data set on 3T3-L1 [2], -3.9% in the data set on 3T3-L1 [3] and 1.5% in the data set on 3T3-L1 [4].
In the case of `CCOC(=O)/C=C/C=C/CC/C=C/c1ccc2c(c1)OCO2`, the Activity with 3T3-L1 [1] came to 1.2%; in the data set on 3T3-L1 [2], 8.7%; with 3T3-L1 [3] it was 2.9%; in the data set on 3T3-L1 [4] it was 2.9%.
On to `CC(C)CNC(=O)/C=C/C=C/CCCCCCCC/C=C/c1ccc2c(c1)OCO2` [BRACHYSTAMIDE B], for which the Activity is recorded as 16.8% in the data set on 3T3-L1 [1], 13.7% with 3T3-L1 [2], 11.1% with 3T3-L1 [3] and 18.5% in the data set on 3T3-L1 [4].
For `O=C(/C=C/C=C/CC/C=C/c1ccc2c(c1)OCO2)N1CCCCC1` [DEHYDROPIPERNOLINE], the Activity with 3T3-L1 [1] is 1.5%; in the data set with 3T3-L1 [3] it was 0.5%; in the data set with 3T3-L1 [5] it was -19.9%; in the data set with 3T3-L1 [4] it was 1.8%.
For the compound `CC(C)CNC(=O)/C=C/C=C/CCCCCC/C=C/c1ccc2c(c1)OCO2` [GUINEENSINE], the Activity with 3T3-L1 [1] is 0.8%; in the data set on 3T3-L1 [2], 2%; in the data set on 3T3-L1 [3], 1.5%; in the data set on 3T3-L1 [4], 9.7%.
For `COC(=O)/C=C/C=C/c1ccc2c(c1)OCO2` [METHYL PIPERATE], in that order: 25.2%, 17.1%, 5.2% and 17.8%.
Take `CCCCC/C=C/C=C/C(=O)NCC(C)C` [PELLITORIN]: the Activity is given as 10% with 3T3-L1 [1], 6.2% in the data set on 3T3-L1 [2], 4.4% in the data set on 3T3-L1 [3] and 18.2% with 3T3-L1 [4].
For `O=C(/C=C/CCc1ccc2c(c1)OCO2)N1CCCCC1` [PIPERANINE], in that order: 13.1%, 8.3%, 20.4% and 19.1%.
For the compound `O=C(/C=C/CCCCCC/C=C/c1ccc2c(c1)OCO2)N1CCCCC1` [PIPERCHABAMIDE B], the Activity in the data set with 3T3-L1 [1] is given as -3.5%; in the data set with 3T3-L1 [3], -14.1%; with 3T3-L1 [5], -30.3%; in the data set with 3T3-L1 [4], -2.2%.
For `O=C(/C=C/C=C/CCCCCC/C=C/c1ccc2c(c1)OCO2)N1CCCCC1` [PIPERCHABAMIDE C], the Activity in the data set on 3T3-L1 [1] is recorded as -10.2%; in the data set with 3T3-L1 [2], -11%; in the data set with 3T3-L1 [3] it was 9.4%; with 3T3-L1 [4] it was 17.6%.
Take `CC(C)CNC(=O)/C=C/CCCCCC/C=C/c1ccc2c(c1)OCO2` [PIPERCHABAMIDE D]: the Activity was 8.5% in the data set on 3T3-L1 [1], 4.7% with 3T3-L1 [2], 1.7% with 3T3-L1 [3] and 8% with 3T3-L1 [4].
As to `O=C(/C=C/C=C/c1ccc2c(c1)OCO2)N1CCCCC1` [PIPERINE], the Activity with 3T3-L1 [1] was -14.2%; in the data set on 3T3-L1 [2] it was -1.2%; in the data set with 3T3-L1 [3] it was -1.2%; in the data set with 3T3-L1 [4], -3.9%.
Take `CC(C)CNC(=O)/C=C/C=C/c1ccc2c(c1)OCO2` [PIPERLONGUMININE]: the Activity is 31.8% with 3T3-L1 [1], 20.4% in the data set with 3T3-L1 [2], 19.5% in the data set with 3T3-L1 [3] and 28.1% in the data set with 3T3-L1 [4].
Consider `O=C(/C=C/CCCC/C=C/c1ccc2c(c1)OCO2)N1CCCCC1` [PIPERNONALINE], for which the Activity is on record as 10.5% in the data set with 3T3-L1 [1], 1% with 3T3-L1 [3], -61.2% in the data set on 3T3-L1 [5] and 5.4% in the data set on 3T3-L1 [4].
Turning to `O=C(CCCCCC/C=C/c1ccc2c(c1)OCO2)N1CCCCC1` [PIPERROLEIN B], the Activity is on record as 20.9% with 3T3-L1 [1], 9.4% with 3T3-L1 [2], -2.8% in the data set on 3T3-L1 [3] and 30.3% in the data set on 3T3-L1 [4].
As for `O=C(/C=C/C=C/CCCC/C=C/c1ccc2c(c1)OCO2)N1CCCCC1` [PIPERUNDECALIDIENE], the Activity in the data set on 3T3-L1 [1] was 7.3%; in the data set on 3T3-L1 [3], -13%; with 3T3-L1 [5], -60.8%; in the data set on 3T3-L1 [4], -7.3%.
Regarding `CC(C)CNC(=O)/C=C/C=C/CC/C=C/c1ccc2c(c1)OCO2` [RETROFRACTAMIDE A], the result with 3T3-L1 [6], in the data set with 3T3-L1 [7], with 3T3-L1 [8], in the data set with 3T3-L1 [9], with 3T3-L1 [10] and in the data set on 3T3-L1 [11] was Active. Moreover, the Activity in the data set on 3T3-L1 [1] was 27.8%; in the data set with 3T3-L1 [2], 33.3%; in the data set on 3T3-L1 [3], 25.1%; with 3T3-L1 [4], 27.3%; with 3T3-L1 [12], “Dose-dependent effect”.
As to `CC(C)CNC(=O)/C=C/C=C/CCCC/C=C/c1ccc2c(c1)OCO2` [RETROFRACTAMIDE B], the Activity in the data set with 3T3-L1 [1] is 28.4%; in the data set with 3T3-L1 [2], 27.6%; in the data set with 3T3-L1 [3], 18.8%; in the data set with 3T3-L1 [4], 29.9%.
Regarding `CC(C)CNC(=O)/C=C/CCCC/C=C/c1ccc2c(c1)OCO2` [RETROFRACTAMIDE C], the Activity is given as 22.2% in the data set on 3T3-L1 [1], 15.4% in the data set with 3T3-L1 [2], 9.7% in the data set with 3T3-L1 [3] and 15% with 3T3-L1 [4].
`Cc1c(C)c2c(c(C)c1O)CCC(C)(COc1ccc(CC3SC(=O)NC3=O)cc1)O2` (centres undefined) [TROGLITAZONE]: in the data set on 3T3-L1 [8], the result was Active. For the same compound, the Activity stood at 39.6% in the data set with 3T3-L1 [1], 33.8% in the data set on 3T3-L1 [3] and 40.5% in the data set with 3T3-L1 [4].
